In ChEMBL document CHEMBL1137462, “Indoloxypropanolamine analogues as 5-HT(1A) receptor antagonists” (Bioorg Med Chem Lett, 2007):
pEC50, pKi: −log10 of the molar value.

Assays:
[1] = biological target: T1, 5-hydroxytryptamine receptor 1A (Homo sapiens, UniProt P08908); assay: Displacement of [3H]DPAT from human 5HT1A receptor
T1 sequence (P08908 whole entry): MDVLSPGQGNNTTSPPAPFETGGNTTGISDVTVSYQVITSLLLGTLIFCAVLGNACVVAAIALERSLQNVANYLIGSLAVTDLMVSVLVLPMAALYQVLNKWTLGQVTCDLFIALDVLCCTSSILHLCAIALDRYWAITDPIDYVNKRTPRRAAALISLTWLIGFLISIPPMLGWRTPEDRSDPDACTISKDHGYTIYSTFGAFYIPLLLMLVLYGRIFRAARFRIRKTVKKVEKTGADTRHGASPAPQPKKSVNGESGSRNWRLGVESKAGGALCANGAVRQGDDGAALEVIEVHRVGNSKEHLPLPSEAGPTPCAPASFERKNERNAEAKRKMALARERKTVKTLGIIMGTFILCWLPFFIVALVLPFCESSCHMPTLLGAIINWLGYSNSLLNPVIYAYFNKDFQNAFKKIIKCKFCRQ
Outline: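 Radioligand binding in vitro using cell lines expressing the human 5-HT1A receptor. Values are mean ± SEM of at least three determinations.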

[2] = biological target: T2, 5-hydroxytryptamine receptor 1A (Homo sapiens) (UniProt P08908); assay: Antagonist activity at human 5HT1A expressed in mouse LM(tK-) cells assessed as inhibition of 5-HT-stimulated [35S]GTP-gamma-S binding at 10 uM; type: functional, cell-based; set-up: scale not given: the % may be the effect or the level left
T2 sequence (whole entry): T1 sequence (P08908 whole entry)
Outline: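 Human 5-HT1A receptor expressed in mouse LM(tk-) cells. [35S]GTPγS binding was stimulated with 300 nM 5-HT, and inhibition was measured at a single compound concentration, the highest that could be accurately tested.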

[3] = biological target: T1, 5-hydroxytryptamine receptor 1A; assay: Antagonist activity at human 5HT1A expressed in mouse LM(tK-) cells assessed as inhibition of 5-HT-stimulated [35S]GTP-gamma-S binding; type: functional, cell-based
Outline: (§1)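 [35S]GTPγS binding in mouse LM(tk−) cells expressing the human 5-HT1A receptor, with binding stimulated by 300 nM 5-HT. Ki was calculated from inhibition of that stimulation. Maximal inhibition was expressed as a percentage of the stimulation produced by a maximal 5-HT concentration. Where Ki could not be obtained, inhibition was read at the highest accurately testable compound concentration.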

[4] = biological target: T2, 5-hydroxytryptamine receptor 1A (Homo sapiens); assay: Antagonist activity at human 5HT1A expressed in mouse LM(tK-) cells assessed as maximal inhibition of 5-HT-stimulated [35S]GTPgammaS binding; type: functional, cell-based; set-up: scale not given: the % may be the effect or the level left
[5] = biological target: T1, 5-hydroxytryptamine receptor 1A; assay: Antagonist activity at human 5HT1A expressed in mouse LM(tK-) cells assessed as 5-HT-stimulated [35S]GTPgammaS binding; type: functional, cell-based; outline: as §1
[6] = biological target: T2, 5-hydroxytryptamine receptor 1A (Homo sapiens); assay: Antagonist activity at human 5HT1A expressed in mouse LM(tK-) cells assessed as maximal 5-HT-stimulated [35S]GTPgammaS binding relative to 5HT; type: functional, cell-based
[7] = biological target: Beta-1 adrenergic receptor (Homo sapiens, UniProt P08588); assay: Binding affinity at human adrenergic beta-1 receptor
Rattus norvegicus [8] = assay: Blockade of 8-OH-DPAT-induced increase in serum corticosterone level in Spargue-Dawley rat at 0.03 mg/kg, sc; type: functional; settings: route subcutaneous
Outline: (§2)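 Male Sprague–Dawley rats received compound sc at 0.03–1.0 mg/kg, 15 min before 0.3 mg/kg sc 8-OH-DPAT. Rats were killed 1 h after the agonist. Serum corticosterone was measured with a 3H-corticosterone kit. Results are mean and standard error, n = 5 rats per group, with percent antagonism of the 8-OH-DPAT-induced rise.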

Rattus norvegicus [9] = assay: Blockade of 8-OH-DPAT-induced increase in serum corticosterone level in Spargue-Dawley rat at 0.1 mg/kg, sc; type: functional; settings: route subcutaneous; outline: as §2
Rattus norvegicus [10] = assay: Blockade of 8-OH-DPAT-induced increase in serum corticosterone level in Spargue-Dawley rat at 0.3 mg/kg, sc; type: functional; settings: route subcutaneous; outline: as §2
Rattus norvegicus [11] = assay: Blockade of 8-OH-DPAT-induced increase in serum corticosterone level in male Spargue-Dawley rat at 1.0 mg/kg, sc; type: functional; settings: route subcutaneous; outline: as §2
[12] = biological target: Beta-2 adrenergic receptor (Homo sapiens, UniProt P07550); assay: Binding affinity at human adrenergic beta2 receptor
Rattus norvegicus [13] = assay: Blockade of 8-OH-DPAT-induced increase in serum corticosterone level in sc dosed Spargue-Dawley rat; type: functional; outline: as §2

Beta-1 adrenergic receptor, sequence (P08588 whole entry): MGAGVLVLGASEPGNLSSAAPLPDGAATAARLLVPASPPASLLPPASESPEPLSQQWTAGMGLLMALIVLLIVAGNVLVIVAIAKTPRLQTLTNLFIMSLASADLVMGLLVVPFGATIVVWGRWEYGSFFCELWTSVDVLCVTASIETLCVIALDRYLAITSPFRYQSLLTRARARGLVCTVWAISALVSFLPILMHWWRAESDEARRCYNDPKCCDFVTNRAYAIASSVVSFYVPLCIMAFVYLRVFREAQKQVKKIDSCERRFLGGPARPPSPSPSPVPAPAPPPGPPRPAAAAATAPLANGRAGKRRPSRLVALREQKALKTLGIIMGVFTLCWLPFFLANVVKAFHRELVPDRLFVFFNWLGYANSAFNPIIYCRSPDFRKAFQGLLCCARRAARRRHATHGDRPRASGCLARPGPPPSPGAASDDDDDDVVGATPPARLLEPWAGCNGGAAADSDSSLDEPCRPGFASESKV
Beta-2 adrenergic receptor, sequence (P07550 whole entry): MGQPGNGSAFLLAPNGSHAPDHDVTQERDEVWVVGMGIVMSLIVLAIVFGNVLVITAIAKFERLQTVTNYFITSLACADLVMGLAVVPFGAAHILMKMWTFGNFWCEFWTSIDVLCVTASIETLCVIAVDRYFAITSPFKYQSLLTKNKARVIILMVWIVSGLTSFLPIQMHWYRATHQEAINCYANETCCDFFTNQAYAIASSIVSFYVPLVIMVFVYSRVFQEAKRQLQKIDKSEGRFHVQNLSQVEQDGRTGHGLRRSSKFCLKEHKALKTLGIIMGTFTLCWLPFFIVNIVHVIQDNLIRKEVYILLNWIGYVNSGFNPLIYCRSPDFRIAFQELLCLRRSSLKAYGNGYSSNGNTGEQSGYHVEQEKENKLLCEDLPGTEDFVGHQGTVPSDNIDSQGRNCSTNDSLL

## COC(CNC12CC3CC(CC(C3)C1)C2)COc1cccc2[nH]ccc12 (configuration not stated)
[1]
  pKi: 7.49
[2]
  Activity: 28.9%

## O[C@H](CNC12CC3CC(CC(C3)C1)C2)COc1cccc2[nH]ccc12
[3]
  pKi: 7.52
[1]
  pKi: 7.74
[4]
  Activity: 3.15%

## C[C@](O)(CNC1CCCCC1)COc1cccc2[nH]ccc12
[1]
  pKi: 5.84

## OC(CNC1CCCCC1)COc1cccc2[nH]ccc12 (configuration not stated)
[3]
  pKi: 8.01
[1]
  pKi: 8.45
[4]
  Activity: 9.88%

## O[C@H](CNC1CCCCC1)COc1cccc2[nH]ccc12
[3]
  pKi: 7.29
[1]
  pKi: 7.58
[4]
  Activity: 8.87%

## COC(CNC1CCCCC1)COc1cccc2[nH]ccc12 (configuration not stated)
[1]
  pKi: 7.39
[2]
  Activity: 36.2%

## OC(CNC1CCCC1)COc1cccc2[nH]ccc12 (configuration not stated)
[3]
  pKi: 7.45
[1]
  pKi: 7.97
[4]
  Activity: 11.8%

## OC(CNC12CC3CC(CC(C3)C1)C2)COc1cccc2[nH]ccc12 (configuration not stated)
[3]
  pKi: 8.11
[1]
  pKi: 8.03
[4]
  Activity: 6.56%

## OC(CNC12CC3CC(CC(C3)C1)C2)COc1ccc2[nH]ccc2c1 (configuration not stated)
[1]
  pKi: 6.08

## c1cc(OCCCNC2CCCC2)c2cc[nH]c2c1
[3]
  pKi: 6.63
[1]
  pKi: 7.03
[4]
  Activity: 24.8%

## OC(CNC1CCCCC1)COc1ccc2[nH]ccc2c1 (configuration not stated)
[1]
  pKi: < 5.52

## C[C@](O)(CNC12CC3CC(CC(C3)C1)C2)COc1cccc2[nH]ccc12
[1]
  pKi: 6.06

## CCC(CC)NCC(O)COc1cccc2[nH]ccc12 (configuration not stated)
[3]
  pKi: 7.30
[1]
  pKi: 7.54
[4]
  Activity: 4.74%

## OC(CCNC1CCCCC1)COc1cccc2[nH]ccc12 (configuration not stated)
[1]
  pKi: 6.90
[5]
  pEC50: 6.40
[6]
  Emax: 45.6%

## c1cc(OCCCNC2CCCCC2)c2cc[nH]c2c1
[1]
  pKi: 7.11
[2]
  Activity: 31.3%

## OC(CCOc1cccc2[nH]ccc12)CNC12CC3CC(CC(C3)C1)C2 (configuration not stated)
[1]
  pKi: 6.26

## OC(CNC1CCCCCC1)COc1cccc2[nH]ccc12 (configuration not stated)
[3]
  pKi: 7.95
[1]
  pKi: 8.17
[4]
  Activity: 8.9%

## O[C@@H](CNC1C2CC3CC(C2)CC1C3)COc1cccc2[nH]ccc12 (some centres not stated)
[3]
  pKi: 7.62
[1]
  pKi: 7.95
[4]
  Activity: 8.75%

## O[C@@H](CNC1CCCCC1)COc1cccc2[nH]ccc12
[3]
  pKi: 8.18
[7]
  pKi: 8.63
[1]
  pKi: 8.88
[4]
  Activity: 7.52%
Rattus norvegicus [8]
  Activity: 13%
Rattus norvegicus [9]
  Activity: 26%
Rattus norvegicus [10]
  Activity: 53%
Rattus norvegicus [11]
  Activity: 92%
[12]
  pKi: 8.43
Rattus norvegicus [13]
  ED50: 2.5 mg/kg

## OC(CCOc1cccc2[nH]ccc12)CNC1CCCCC1 (configuration not stated)
[1]
  pKi: 6.06

## O[C@@H](CNC12CC3CC(CC(C3)C1)C2)COc1cccc2[nH]ccc12
[3]
  pKi: 8.33
[7]
  pKi: 8.10
[1]
  pKi: 8.41
[4]
  Activity: 6.38%
[12]
  pKi: 8.18

## CC(C)NCC(O)CCOc1cccc2[nH]ccc12 (configuration not stated)
[1]
  pKi: 5.75

## OC(CCNC12CC3CC(CC(C3)C1)C2)COc1cccc2[nH]ccc12 (configuration not stated)
[1]
  pKi: 7.12
[5]
  pEC50: 6.07
[6]
  Emax: 51.8%

## CC(C)NCC(O)COc1cccc2[nH]ccc12 (configuration not stated)
[4]
  Activity: 9.76%
